pIC50: −log10 of the molar value.

The values below come from ChEMBL document CHEMBL1909586 (Eur J Med Chem, 2011).

The target of series [1] is T1, Acetylcholinesterase (Homo sapiens, UniProt P22303). Nature of the series: Inhibition of human […] recombinant AChE after 20 mins using acetylthiocholine iodide as a substrate by Ellman's assay. Background: In Ellman's method for cholinesterases, released thiocholine reacts with DTNB.
The next series concerns the target Cholinesterase (Homo sapiens, UniProt P06276). Nature of the series: Inhibition of human serum recombinant BChE after 20 mins using butyrylthiocholine iodide as a substrate by Ellman's assay.
Series [2] relates to SH-SY5Y. Nature of the series: Antioxidant activity in human SH-SY5Y cells assessed as inhibition of tert-butyl hydroperoxide-induced intracellular ROS production at 1 uM after 24 hrs using DCFH-DA by fluorescence assay (reference value: 82.4 +/- 6.6 %). In kind it is functional. On the set-up: scale not given: the % may be the effect or the level left.
The test system of series [3] is SH-SY5Y. Nature of the series: Antioxidant activity in human SH-SY5Y cells assessed as inhibition of tert-butyl hydroperoxide-induced intracellular ROS production at 5 uM after 24 hrs using DCFH-DA by fluorescence assay (reference value: 82.4 +/- 6.6 %). In kind it is functional. Details: scale not given: the % may be the effect or the level left.
Series [4] has as its system SH-SY5Y. Description: Antioxidant activity in human SH-SY5Y cells assessed as inhibition of tert-butyl hydroperoxide-induced intracellular ROS production at 10 uM after 24 hrs using DCFH-DA by fluorescence assay (reference value: 82.4 +/- 6.6 %). In kind it is functional. Details: scale not given: the % may be the effect or the level left.
The test system of series [5] is SH-SY5Y. Nature of the series: Cytotoxicity against human SH-SY5Y cells assessed as reduction in cell viability at 50 uM after 24 hrs by MTT assay. In kind it is cell-based. The method, boiled down:
(§1)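 Cells were SH-SY5Y, grown in DMEM with 10% fetal calf serum and 2 mM glutamine, seeded at 2 × 10^5 cells/well and allowed 24 h at 37 °C/5% CO2. Compound-containing media (0.1–50 µM) were applied for 24 h. After a PBS wash, cells took up MTT (5 mg/mL in PBS) for 4 h. Formazan was dissolved in isopropanol and read at 405 nm. Viability is given as % of control cells.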
In general terms: Tetrazolium assays rely on reduction of a dye to a coloured formazan, in cell work by metabolically active cells.

Series [6] deals with SH-SY5Y. Description: Antioxidant activity in human SH-SY5Y cells assessed as inhibition of tert-butyl hydroperoxide-induced intracellular ROS production at 50 uM after 24 hrs using DCFH-DA by fluorescence assay (reference value: 82.4 +/- 6.6 %). In kind it is functional. Details: scale not given: the % may be the effect or the level left.
Series [7] relates to SH-SY5Y. Description: Cytotoxicity against human SH-SY5Y cells at 0.1 to 50 uM after 24 hrs by MTT assay. In kind it is cell-based. An outline of the steps: as §1
For series [8], the target named is T1, Acetylcholinesterase. Description: Inhibition of human AChE-induced amyloid beta (1 to 40) aggregation at 100 uM after 24 hrs by thioflavin T based fluorometric assay.

Cholinesterase, sequence (P06276 whole entry): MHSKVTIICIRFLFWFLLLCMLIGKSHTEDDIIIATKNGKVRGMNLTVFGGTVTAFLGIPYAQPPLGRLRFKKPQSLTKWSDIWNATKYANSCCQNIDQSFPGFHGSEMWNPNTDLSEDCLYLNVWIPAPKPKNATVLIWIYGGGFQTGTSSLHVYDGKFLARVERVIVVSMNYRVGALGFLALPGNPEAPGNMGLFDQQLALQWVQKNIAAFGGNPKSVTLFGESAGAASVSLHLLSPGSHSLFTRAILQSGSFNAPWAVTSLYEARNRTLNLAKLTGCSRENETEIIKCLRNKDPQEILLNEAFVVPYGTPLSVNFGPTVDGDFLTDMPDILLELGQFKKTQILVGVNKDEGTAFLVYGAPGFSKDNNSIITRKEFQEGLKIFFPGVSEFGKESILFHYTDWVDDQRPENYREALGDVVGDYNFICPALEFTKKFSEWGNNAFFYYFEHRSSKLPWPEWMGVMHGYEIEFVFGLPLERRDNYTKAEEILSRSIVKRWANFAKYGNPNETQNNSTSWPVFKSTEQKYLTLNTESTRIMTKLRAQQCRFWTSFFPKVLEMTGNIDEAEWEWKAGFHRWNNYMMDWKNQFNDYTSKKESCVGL
T1 sequence (P22303 whole entry): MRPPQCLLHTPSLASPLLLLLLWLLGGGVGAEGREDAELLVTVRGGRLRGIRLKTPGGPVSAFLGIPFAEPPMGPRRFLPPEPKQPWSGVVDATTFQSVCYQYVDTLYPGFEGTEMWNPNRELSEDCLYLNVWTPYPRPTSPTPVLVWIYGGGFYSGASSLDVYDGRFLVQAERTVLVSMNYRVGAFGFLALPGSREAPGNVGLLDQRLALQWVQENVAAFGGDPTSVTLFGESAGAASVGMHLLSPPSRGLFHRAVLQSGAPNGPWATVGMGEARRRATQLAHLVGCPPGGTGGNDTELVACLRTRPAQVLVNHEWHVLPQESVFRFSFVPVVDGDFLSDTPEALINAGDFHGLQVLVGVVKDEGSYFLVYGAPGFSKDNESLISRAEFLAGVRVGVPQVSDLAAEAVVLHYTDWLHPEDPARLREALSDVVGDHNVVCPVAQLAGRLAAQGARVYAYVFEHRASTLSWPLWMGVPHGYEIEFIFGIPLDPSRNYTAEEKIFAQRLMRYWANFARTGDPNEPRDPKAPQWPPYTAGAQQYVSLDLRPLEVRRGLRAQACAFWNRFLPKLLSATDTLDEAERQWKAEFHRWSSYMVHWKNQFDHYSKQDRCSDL

As a reminder, the pIC50 is the IC50 on a negative log10 scale, so that one unit is a factor of ten. With `O=C(CCCC[C@H]1CCSS1)NCCCNc1c2c(nc3cc(Cl)ccc13)CCCC2`, the pIC50 on Acetylcholinesterase [1] was 9.33; at Cholinesterase, 7.92.
For the compound `O=C(CCCC[C@@H]1CCSS1)NCCCNc1c2c(nc3cc(Cl)ccc13)CCCC2`, the negative logarithm of the IC50 (pIC50) on Cholinesterase is 7.90.
In the case of `O=C(CCCCc1cccs1)NCCCNc1c2c(nc3cc(Cl)ccc13)CCCC2`, the Activity in the series with SH-SY5Y [2] worked out at 81%; in the series with SH-SY5Y [3], 79.8%; in the series on SH-SY5Y [4], 80.2%; with SH-SY5Y [5], 80%.
Turning to `COc1cccc(C(C)N(C)CCCNC(=O)CCCCC2CCSS2)c1` (mixture of isomers), the Activity is 82.5% with SH-SY5Y [2]; 80% in the series on SH-SY5Y [3]; 68.8% in the series on SH-SY5Y [4]; 46.4% in the series on SH-SY5Y [6]; “Non-toxic” in the series on SH-SY5Y [7].
In the case of `CC(c1cccc(OCCCNC(=O)CCCCC2CCSS2)c1)N(C)C` (mixture of isomers), the Activity in the series with SH-SY5Y [2] is given as 80.3%; with SH-SY5Y [3], 76.8%; in the series on SH-SY5Y [4] it was 48%; with SH-SY5Y [6], 34.4%; with SH-SY5Y [7], “Non-toxic”.
As to `COc1cc2nc(Cl)nc(NCCCNC(=O)CCCCC3CCSS3)c2cc1OC` (racemic), the negative-log IC50 (pIC50) at Cholinesterase is 3.69. Also, the Activity in the series on SH-SY5Y [2] was 82%; in the series with SH-SY5Y [3] it was 73.5%; with SH-SY5Y [4] it was 63.4%; in the series with SH-SY5Y [5] it was 30%.
For orientation: inhibition means how much of the control response was suppressed. Consider `CCN(CCCCCCNC(=O)CCCCC1CCSS1)Cc1ccccc1OC` (racemic), for which the Activity in the series on SH-SY5Y [2] is 80.8%; in the series with SH-SY5Y [3], 75.8%; in the series on SH-SY5Y [4], 69.6%; with SH-SY5Y [6] it was 37.6%; with SH-SY5Y [7] it was “Non-toxic”. On Acetylcholinesterase [8], this compound registered an inhibition of 16.8%.
Regarding `O=C(CCCCC1CCSS1)NCCCNc1c2c(nc3cc(Cl)ccc13)CCCC2` (racemic) [LIPOCRINE], the Activity in the series with SH-SY5Y [2] is 83.2%; in the series with SH-SY5Y [3] it was 65%; in the series on SH-SY5Y [4] it was 50%; with SH-SY5Y [6], 31%. At Acetylcholinesterase [8], this compound came in with an inhibition of 61.8%.
